NadD inh: inhibitors of S. aureus NadD, primary screen, biochemical, colorimetric, uHTS. Nicotinate-nucleotide adenylyltransferase NadD (Staphylococcus aureus N315). purified NadD enzyme, colorimetric absorbance read-out. inhibition, % at 20 µM. actives 0.78% (n = 360,000); in the data active = inhibition above about 26%
STEP block: STEP phosphatase inhibitors, primary screen, biochemical, fluorescence intensity, uHTS | Tyrosine-protein phosphatase non-receptor type 5 (Homo sapiens), P54829 | recombinant STEP, OMFP fluorogenic substrate | inhibition, % at 20 µM | actives 0.25% (n = 360,000) | AID 588621, 2011;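 active = inhibition at 20 µM, scaled per plate between control wells, above about 37%, limit read from the data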;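 note: 0% = DMSO with enzyme and substrate and 100% = substrate only without enzyme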
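Material: STEP (striatal-enriched tyrosine phosphatase) enzyme, cell-free | Medium: 50 mM Bis-Tris pH 6.0 with 2.5 mM DTT and 0.005% Tween 20 | Read-out: Percent inhibition scaled to no-enzyme and uninhibited-enzyme controls, plate-pattern corrected | Signal: Fluorescence read at 480 nm ex / 540 nm em | Times: 20 min reaction, room temperature, in the dark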
Scp1 inh: Scp-1 phosphatase inhibitors, primary screen, biochemical, colorimetric, uHTS; Carboxy-terminal domain RNA polymerase II polypeptide A small phosphatase 1 (Homo …; Recombinant Scp1, phosphopeptide, malachite green phosphate absorbance; inhibition, % at 20 µM; actives 0.88% (n = 340,000);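 active = inhibition above about 50% at 20 µM, limit read from the data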;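 note: plate controls were DMSO wells with enzyme for no effect and wells lacking enzyme for full effect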
Target sequence (Q9GZU7 76-261 limits assumed): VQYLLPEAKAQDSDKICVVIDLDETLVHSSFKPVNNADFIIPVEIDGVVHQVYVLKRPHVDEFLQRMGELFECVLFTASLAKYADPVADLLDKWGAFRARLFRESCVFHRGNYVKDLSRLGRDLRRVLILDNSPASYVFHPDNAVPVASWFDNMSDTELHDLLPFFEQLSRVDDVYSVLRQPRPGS
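Test system: SCP-1 phosphatase catalytic domain, residues 76-261; measured by: colorimetric phosphate reagent with accelerator and stabiliser, absorbance at 630 nm; timing: enzyme reaction 45 min at room temperature, colour 5 min, stabilisation 30 min; also added: Phosphorylated 17-residue peptide substrate; compound dosing: one concentration, 20 µM, with 1.0% DMSO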
SUMO1-SIM PPI: modulators of SUMO1 protein-protein interactions, primary screen, biochemical, uHTS | Small ubiquitin-related modifier 1 (Homo sapiens), P63165 | SUMO1 binding to a labelled peptide, TR-FRET, 1 h | inhibition, % at 20 µM | actives 0.33% (n = 360,000) | AID 602429, 2012; in the data active = inhibition above about 37%
Target sequence (P63165 whole entry, looked up): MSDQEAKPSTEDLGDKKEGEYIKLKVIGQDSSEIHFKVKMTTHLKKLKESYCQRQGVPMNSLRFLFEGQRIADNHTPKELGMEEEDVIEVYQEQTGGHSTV
DNMT1 inh: human DNMT1 methyltransferase inhibitors, primary screen, biochemical, molecular beacon, fluorescence, HinP1I cleavage, uHTS; AID 588458, 2011; actives 0.83% (n = 360,000); inhibition (reported as % activation of signal), % at 10 µM; in the data active = inhibition above about 50%
LMPTP block: LMPTP phosphatase inhibitors, primary screen, biochemical, fluorescence intensity, uHTS; Low molecular weight phosphotyrosine protein phosphatase (Homo sapiens), P24666; recombinant LMPTP-A, OMFP fluorogenic substrate; inhibition, % at 20 µM; actives 0.22% (n = 360,000);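 active = compounds that cut the enzyme signal by at least half of the control window in the single-dose screen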;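 note: plate controls were DMSO wells with enzyme plus substrate for no effect and substrate without enzyme for full effect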
Target sequence (P24666 whole entry, looked up): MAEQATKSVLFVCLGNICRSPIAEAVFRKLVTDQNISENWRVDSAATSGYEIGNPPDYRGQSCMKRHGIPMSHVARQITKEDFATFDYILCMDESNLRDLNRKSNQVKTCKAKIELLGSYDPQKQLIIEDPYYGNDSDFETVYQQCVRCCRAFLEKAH
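Assay system: LMPTP-A phosphatase enzyme | Input: 0.625 nM enzyme | Also added: Fluorogenic phosphatase substrate OMFP at 400 µM final | Compound dosing: One test concentration per compound, 20 µM, with 3% DMSO overall | Schedule: 50 min enzyme reaction at room temperature, protected from light | Signal: Fluorescence intensity | Benchmarks: no-enzyme and uninhibited controls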
NadD inh conf: inhibitors of S. aureus NadD, confirmation, biochemical, colorimetric, single concentration; purified S. aureus NadD, colorimetric enzyme assay; actives 13% (n = 2,000); inhibition, % at 20 µM; shares compounds with NadD inh; in the data active = inhibition mostly above about 42%, no sharp cut-off; inactive = mostly below about 42%
The depositor's hits bear a star; nt = not tested or not shown. Compounds with a hit are over-represented: about 2.3% of the library has one in this group of screens.

SMILES | NadD inh | STEP block | Scp1 inh | SUMO1-SIM PPI | DNMT1 inh | LMPTP block | NadD inh conf
Nc1c(C(=O)O)sc2nc(-c3ccc(F)cc3)cc(-c3ccccc3)c12 | 37.4* | 2.3 | -5.6 | -14.0 | -3.0 | 0.8 | 29.3
O=C(CN1C(=O)CS/C1=C\c1nc(-c2ccc(Cl)cc2)cs1)Nc1cccnc1Cl | 4.2 | -0.9 | -11.8 | 10.0 | -8.2 | 1.8 | nt
N=c1c(C(=O)NCc2ccccc2)cc2c(=O)n3ccccc3nc2n1Cc1ccco1 | 31.1* | 3.2 | 7.7 | -8.6 | 25.6 | 33.6 | 10.4
COc1cccc(Nc2c([N+](=O)[O-])cncc2[N+](=O)[O-])c1 | -3.4 | 0.5 | 0.1 | -45.0 | 2.2 | -1.7 | nt
S=c1[nH]nc(COc2ccc(Cl)cc2)n1C1CCCCC1 | 34.5* | 0.9 | 3.1 | -4.1 | 7.3 | 0.5 | 32.8
COc1cccc(C2C(C(=O)Nc3ccccc3)=C(C)N=c3s/c(=C/c4ccc(OCC(=O)O)cc4)c(=O)n32)c1 (configuration not stated) | 17.3 | 4.7 | -1.8 | 0.6 | 1.6 | 1.7 | nt
CC(=O)c1cccc(-c2ccc3c(=O)[nH]c(Nc4ccccc4)cc3c2)c1 | 35.0* | 20.1 | 7.1 | 34.2 | 105.3* | 19.0 | 23.0
COc1cc(NS(=O)(=O)c2ccc(NC(=S)NC(=O)/C=C/c3ccc(OC)c(OC)c3)cc2)ncn1 | 26.5 | 1.9 | 8.6 | 19.0 | -1.1 | 2.3 | nt
CSc1ccc(C(O)c2ncc(-c3ccc(F)cc3)[nH]2)cc1 (configuration not stated) | -1.4 | 3.2 | nt | -0.1 | -8.6 | 0.6 | nt
Cc1ccc(-c2nc3ccccc3[nH]2)cc1NC(=O)c1sc2cc(Cl)ccc2c1Cl | 29.3* | 4.1 | 6.1 | -0.3 | 16.4 | 0.7 | 11.8
Cc1ccc(OCC(=O)Nc2sc3c(c2C#N)CC(C)(C)NC3(C)C)cc1 | -4.6 | 3.0 | -5.2 | -1.4 | -0.8 | -0.3 | nt
O=S(=O)(Nc1ccccc1Cl)c1ccc2[nH]c(=S)oc2c1 | -1.3 | -0.1 | -1.8 | 8.6 | 0.2 | -1.3 | nt
CCOC(=O)c1sc(NC(=O)c2cc3n(n2)C(C(F)(F)F)CC(c2cccs2)N3)c(C(=O)OCC)c1C (configuration not stated) | 29.7* | 1.0 | -17.7 | -1.4 | -2.8 | 4.0 | 2.8
CC(C)C[C@@H](CNCC(=O)[C@H](Cc1c[nH]c2ccccc12)NC(=O)c1[nH]cnc1C(=O)N[C@H](CN)CC(C)C)NC(=O)c1nc[nH]c1C(=O)N[C@@H](CC(=O)O)C(=O)O | 31.2* | 1.7 | 12.6 | 23.9 | 6.1 | -1.8 | 45.4
COc1ccc(NC(=O)/C(C#N)=C\c2ccc(N3CCOCC3)o2)cc1 | 4.1 | -12.6 | -11.3 | -69.8 | 23.0 | 22.1 | nt
Cc1cc(C)cc(N(C(=O)c2ccccn2)C(C(=O)NC2CCCCC2)c2ccncc2)c1 (configuration not stated) | 0.4 | -1.0 | -3.0 | 0.2 | 4.2 | -0.5 | nt
CCOc1cc(/C=N/NC(=O)CNc2ccc(C)cc2)ccc1OC(=O)c1ccccc1 | 32.5* | 1.1 | -10.7 | 2.5 | 4.3 | 0.7 | 12.5
COc1ccc(NC(=O)CCCN2C(=O)/C(=C\c3ccco3)SC2=S)cc1 | 9.0 | 1.4 | -5.3 | -8.5 | -22.1 | 0.1 | nt
CC1(C)CC[C@]2(C(=O)O)CC[C@]3(C)C(=CC[C@@H]4[C@@]5(C)CC[C@H](O)C(C)(C)[C@@H]5CC[C@]43C)[C@@H]2C1 | 29.5* | nt | -6.2 | 4.5 | 29.2 | -13.8 | 10.3
CCOC(=O)CN1C(=O)N[C@@H](c2ccc(Br)cc2)C(C(=O)OC)=C1C | -3.5 | -0.1 | -5.6 | -1.4 | 2.3 | -1.3 | nt
OC[C@@H]1CN(Cc2cccs2)C[C@H](n2cnc3c(NCc4ccncc4)ncnc32)O1 | 1.6 | -1.2 | nt | -2.6 | 10.0 | -0.5 | nt
N=c1c(C(=O)NCc2ccco2)cc2c(=O)n3ccccc3nc2n1Cc1ccccc1 | 31.6* | 3.7 | 7.6 | 1.7 | 75.5* | 58.9* | 26.3
COC(=O)c1ccc(C23CC4(C2)[C@H](CN(CC2CCCCC2)[C@@H]4c2ccccc2)C3c2ccc(Cl)nc2)cc1 (some centres not stated) | 35.0* | -1.0 | 4.0 | 6.6 | 2.2 | 1.3 | 9.4
COc1ccc(-c2nnc(NC(=O)c3ccc(S(=O)(=O)N4CCc5ccccc5C4)cc3)o2)cc1 | 84.4* | 0.4 | -4.9 | 8.4 | -8.8 | 0.6 | 13.8
Cc1cccc2sc(NNC(=O)c3cc(=O)c4ccccc4o3)nc12 | 45.2* | -0.1 | -7.4 | -14.5 | -17.2 | 3.3 | 60.0*
SMILES | NadD inh | STEP block | Scp1 inh | SUMO1-SIM PPI | DNMT1 inh | LMPTP block | NadD inh conf
CN(C)c1ccc(C(=O)N=c2sccn2C)cc1[N+](=O)[O-] | 3.8 | -0.8 | -4.7 | -14.2 | -0.8 | 1.0 | nt
CC(Nc1nc(Nc2ccc(F)cc2)nc(SCC(N)=O)n1)c1ccccc1 (configuration not stated) | 1.7 | -4.1 | -6.0 | 1.9 | -7.7 | 1.7 | nt
c1ccn2cc(-c3ccc4c(c3)OCO4)cc2c1 | 29.0* | -2.4 | -4.9 | -11.9 | -9.1 | 3.8 | 34.9
COC(=S)N/C(=N\S(=O)(=O)c1ccc(Cl)cc1)c1ccccc1 | -6.1 | 1.2 | -5.3 | 1.3 | -2.7 | -0.7 | nt
CC(=O)c1c(C)[nH]c(C(=O)OCC(=O)NCc2ccccc2)c1C | 2.6 | -1.4 | nt | 4.7 | -2.0 | -1.3 | nt
CC(C)=CCC/C(C)=C/CNC(=O)C[C@H]1C[C@H](C(=O)N2CCOCC2)[C@@]2(CCC3CCCC3)c3[nH]c4cc(-c5ccco5)ccc4c3CCN2C1=O | 45.9* | 1.7 | 4.1 | 7.6 | -2.7 | 2.2 | 11.5
C[C@H](NC(=O)c1ncn2c1C(=O)NC[C@H]2C)c1ccccc1 | 12.9 | -3.8 | nt | -0.7 | 1.4 | -0.7 | nt
CCCCN(C)C(=O)c1ccc(Nc2nc(C(N)COCc3ccccc3)cs2)nc1 (configuration not stated) | 11.7 | -2.8 | nt | 0.2 | -6.7 | 0.4 | nt
CCCn1c(=O)c2c(C(=O)OCC)cc(-c3ccco3)nc2n(CCC)c1=O | -2.5 | -1.6 | 12.1 | 13.8 | 0.6 | -0.8 | nt
COc1ccc(-c2oc3c(c2C#CC(C)(C)O)C(OC)CCC3)cc1 (configuration not stated) | -7.8 | nt | nt | -5.4 | nt | 0.0 | nt
